Measurements collected from several papers.
Lines come from different studies, so protocols differ.
Target: Casein kinase I isoform gamma-1 (CSNK1G1, Homo sapiens, UniProt Q9HCP0)

SMILES	assay	setting	quantity	value
CC(C)c1ccc(NC(=O)c2cccs2)c(-c2nc3ccccc3[nH]c2=O)c1	enzyme activity, inhibitor	1 µM	activity vs control	102%
Cc1nc(N2CC[C@@H](O)C2)ncc1-c1cc(C(F)(F)F)cc2[nH]ncc12	cell-free assay, competition with immobilised ligand	1 µM	remaining binding	78%
COc1cc2c(Nc3ccc(Br)cc3F)ncnc2cc1OCC1CCN(C)CC1	cell-free assay	0.5 µM	remaining signal	100%
COc1ccc2cc(OCC3(C(=O)O)CN(C(=O)c4ccc(F)cc4)C3)ccc2c1	cell-free assay, competition with immobilised ligand	1 µM	remaining binding	94%
CNC(=O)c1cc(Oc2ccc(NC(=O)Nc3ccc(Cl)c(C(F)(F)F)c3)cc2)ccn1	enzyme activity, inhibitor	0.3 µM	inhibition	-16%
CN1CC(Oc2cnc(C#N)cc2-c2ccn3nc(NC(=O)C4CC4)cc3c2)C1	enzyme activity, inhibitor	1 µM	inhibition	-3%
CC(C)(C)c1nc(-c2cccc(NS(=O)(=O)c3c(F)cccc3F)c2F)c(-c2ccnc(N)n2)s1	enzyme activity, inhibitor, radiometric	1 µM	remaining activity	96%
Cc1sc(C(=O)NC2COC2)cc1-n1cc(NC(=O)Nc2c(F)cccc2Cl)cn1	enzyme activity, inhibitor	10 µM	remaining activity	101%
COc1cc2ncnc(Nc3ccc(Oc4ccccc4)c(C)c3C)c2cc1OC	enzyme activity, inhibitor	1 µM	inhibition	0%
O=C(O)[C@H]1[C@H](Cn2nnc3ccccc3c2=O)CC[C@@H]1C(=O)c1ccc(OCCC2CCOCC2)cc1	cell-free assay, competition with immobilised ligand	1 µM	remaining binding	94%
c1cnn2ncc(-c3ccnc(N4CCC45COC5)n3)c2c1	binding	1 µM	remaining binding	84%
CC(C)(O)c1cncc(-c2nc3ccc(F)cc3n2C2CC2)c1	cell-free assay, competition with immobilised ligand	1 µM	remaining binding	100%
CC(C)(O)[C@H]1CC[C@H](Nc2ccc3ncc(-c4cccc(C(F)(F)F)c4)n3n2)CC1	enzyme activity, inhibitor	1 µM	remaining activity	93%
CCc1ccccc1C(=O)Nc1n[nH]c2c(C)c(F)c(C3C(C#N)=C(C)N(C)C(C)=C3C#N)cc12	cell-free assay, competition with immobilised ligand	1 µM	remaining binding	95%
Cc1cc(NC(=O)c2cccc3cc(-c4cccc5[nH]nc(N)c45)ccc23)ccc1F	enzyme activity, inhibitor	0.1 µM	activity vs control	90%
Cc1cnc(NC2CCOCC2)nc1-n1cnc(C(=O)NC(CN)c2cc(F)cc(Cl)c2)c1 (centres unmarked)	enzyme activity, inhibitor, radiometric	1 µM	remaining activity	66%
O=C1NC(=O)c2cc(Nc3ccc(F)cc3)c(Nc3ccc(F)cc3)cc21	cell-free assay	0.5 µM	remaining signal	96.3%
CCS(=O)(=O)c1cc2cc(C[C@@](O)(CC(C)(C)c3ccc(F)cc3C(N)=O)C(F)(F)F)[nH]c2cn1	cell-free assay, competition with immobilised ligand	1 µM	remaining binding	100%
C[C@@H]1CCN(C(=O)CC#N)C[C@@H]1N(C)c1ncnc2[nH]ccc12	cell-free assay, inhibitor	0.5 µM	remaining signal	101%
Cc1ccc(Nc2nccc(N(C)c3ccc4c(C)n(C)nc4c3)n2)cc1S(N)(=O)=O	enzyme activity, inhibitor	10 µM	inhibition	-8%
